From ChEMBL document CHEMBL4049400, “Aldehyde Oxidase Mediated Metabolism in Drug-like Molecules: A Combined Computational and Experimental Study” (J Med Chem, 2017)

Tests used:
Aldehyde oxidase [1] = molecular target: T1, Aldehyde oxidase (Homo sapiens, UniProt Q06278); experiment: Drug metabolism in human liver cytosol assessed as AOX-mediated oxidative metabolite formation by measuring decrease in the liquid chromatography-mass spectrometry peak at 10 uM after 30 min by UPLC/Q-TOF MS analysis; format: ADME; details: 0.5 h
T1 sequence (Q06278 whole entry): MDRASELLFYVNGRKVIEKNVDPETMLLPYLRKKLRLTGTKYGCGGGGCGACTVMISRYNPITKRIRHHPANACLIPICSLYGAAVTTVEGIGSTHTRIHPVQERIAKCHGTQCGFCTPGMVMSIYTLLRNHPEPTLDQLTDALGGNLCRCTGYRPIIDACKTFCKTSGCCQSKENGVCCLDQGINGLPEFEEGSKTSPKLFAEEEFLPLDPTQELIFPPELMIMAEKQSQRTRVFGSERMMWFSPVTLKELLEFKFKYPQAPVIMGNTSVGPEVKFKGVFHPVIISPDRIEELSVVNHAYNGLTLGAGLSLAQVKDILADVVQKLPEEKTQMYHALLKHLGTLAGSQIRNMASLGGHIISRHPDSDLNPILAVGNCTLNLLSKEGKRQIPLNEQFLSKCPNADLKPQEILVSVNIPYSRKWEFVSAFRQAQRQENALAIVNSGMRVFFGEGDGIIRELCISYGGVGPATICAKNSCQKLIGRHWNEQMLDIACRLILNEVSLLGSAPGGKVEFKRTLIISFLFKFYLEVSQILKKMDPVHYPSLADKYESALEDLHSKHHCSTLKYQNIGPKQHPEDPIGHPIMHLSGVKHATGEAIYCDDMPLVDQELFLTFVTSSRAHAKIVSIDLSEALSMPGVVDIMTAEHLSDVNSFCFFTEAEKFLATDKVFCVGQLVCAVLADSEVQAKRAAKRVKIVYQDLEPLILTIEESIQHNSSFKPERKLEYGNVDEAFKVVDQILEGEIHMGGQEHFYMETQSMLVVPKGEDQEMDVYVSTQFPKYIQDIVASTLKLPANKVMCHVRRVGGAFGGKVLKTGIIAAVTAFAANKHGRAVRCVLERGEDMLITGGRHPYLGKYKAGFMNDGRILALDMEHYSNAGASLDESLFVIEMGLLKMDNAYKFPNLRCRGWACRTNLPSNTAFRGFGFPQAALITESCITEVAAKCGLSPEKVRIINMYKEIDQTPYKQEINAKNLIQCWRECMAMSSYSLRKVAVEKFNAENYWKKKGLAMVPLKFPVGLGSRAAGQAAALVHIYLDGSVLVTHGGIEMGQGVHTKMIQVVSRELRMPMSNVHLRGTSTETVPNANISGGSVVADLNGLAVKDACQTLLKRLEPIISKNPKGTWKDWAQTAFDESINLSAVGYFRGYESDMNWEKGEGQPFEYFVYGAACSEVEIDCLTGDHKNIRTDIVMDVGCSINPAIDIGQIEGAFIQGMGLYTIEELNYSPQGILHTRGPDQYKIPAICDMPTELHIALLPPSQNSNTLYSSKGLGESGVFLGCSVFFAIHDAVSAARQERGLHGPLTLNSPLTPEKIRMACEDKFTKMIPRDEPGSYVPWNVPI
Outline: (§1)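 Pooled human liver cytosol, 0.5 mg/mL protein, in 100 mM potassium phosphate pH 7.4; 3 min preincubation at 37 °C, then 10 μM substrate (final; DMSO 0.1% v/v). Quenched after 30 min with equal volume ice-cold acetonitrile, centrifuged, supernatant run by UPLC/Q-TOF MS in positive ion mode. Controls without substrate or with inactivated enzyme; duplicate incubations.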

Aldehyde oxidase [2] = molecular target: T1, Aldehyde oxidase; experiment: Drug metabolism in human liver cytosol assessed as AOX-mediated 2-fluoro-N-methyl-4-(3-oxo-7-(quinolin-7-ylmethyl)-3,4-dihydroimidazo[1,2-b][1,2,4]triazin-2-yl)benzamide metabolite formation by measuring LC-MS peak area of the metabolite at 10 uM after 30 mins in presence of menadione by UPLC/Q-TOF MS analysis; format: ADME; details: 0.5 h
Outline: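 Human liver cytosol (0.5 mg/mL protein) in 100 mM phosphate buffer preincubated 10 min at 37 °C with 100 μM menadione (DMSO 0.2% v/v final), then 10 μM substrate (final) added. Stopped at 30 min with equal volume ice-cold acetonitrile; metabolites detected by UPLC/Q-TOF MS. Inhibitor-free controls run alongside; duplicate incubations.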

Aldehyde oxidase [3] = molecular target: T1, Aldehyde oxidase; experiment: Drug level in human liver cytosol treated with capmatinib assessed as AOX-mediated metabolite formation at 10 uM after 30 min by UPLC/Q-TOF MS analysis; format: ADME; details: 0.5 h; outline: as §1
[4] = Retention time of the compound by UPLC/Q-TOF MS analysis
Outline: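 HSS T3 column (1.8 μm, 100 × 2.1 mm) at 45 °C, 0.4 mL/min. Mobile phase: 5 mM ammonium acetate with 0.1% formic acid (A) and acetonitrile (B). Gradient 10% B for 1 min, to 65% B over 6 min, to 99% B over 0.5 min, held 1.5 min, back to 10% B. Positive-ion Q-TOF detection, m/z 80–1000.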

Aldehyde oxidase [5] = molecular target: T1, Aldehyde oxidase; experiment: Drug metabolism in human liver cytosol assessed as AOX-mediated 2-fluoro-N-methyl-4-(3-oxo-7-(quinolin-7-ylmethyl)-3,4-dihydroimidazo[1,2-b][1,2,4]triazin-2-yl)benzamide metabolite formation by measuring LC-MS peak area of the metabolite at 10 uM after 30 min by UPLC/Q-TOF MS analysis; format: ADME; details: 0.5 h; outline: as §1
Aldehyde oxidase [6] = molecular target: T1, Aldehyde oxidase; experiment: Drug metabolism in human liver cytosol assessed as as AOX-mediated quinolone group metabolism at 10 uM after 30 mins by UPLC/Q-TOF MS analysis; format: ADME; details: 0.5 h; outline: as §1

Q: Which Drug metabolism (Aldehyde oxidase [1]) does the source give for `Cn1cc(-c2ccc3ncc(Cc4ccc5ncccc5c4)n3n2)cn1` here?
A: The Drug metabolism was “Metabolite_Detected”.

Q: Which Drug metabolism (Aldehyde oxidase [2]) does the source give for `CNC(=O)c1ccc(-c2nn3c(Cc4ccc5ncccc5c4)cnc3[nH]c2=O)cc1F` here?
A: Its Drug metabolism is 3220.

Q: What about the Drug metabolism (Aldehyde oxidase [3]) of the same compound?
A: The Drug metabolism was “Metabolite_Detected”.

Q: And the Retention time [4]?
A: Its Retention time is 3.63 min.

Q: And the Drug metabolism (Aldehyde oxidase [5])?
A: Its Drug metabolism is 136000.

Q: Which Drug metabolism (Aldehyde oxidase [1]) does the source give for `CNC(=O)c1ccc(-c2cnc3ncc(Cc4ccc5ncccc5c4)n3n2)cc1F` [CAPMATINIB] here?
A: The Drug metabolism was “Metabolite_Detected”.

Q: With `Cn1cc(-c2ccc3nnc(C(F)(F)c4ccc5ncccc5c4)n3n2)cn1` [JNJ-38877605] as the compound, how does the Drug metabolism (Aldehyde oxidase [6]) read?
A: The Drug metabolism was “Metabolite_Detected”.

Q: With `OCCn1cc(-c2cnc3nnn(Cc4ccc5ncccc5c4)c3n2)cn1` [PF-04217903] as the compound, how does the Drug metabolism (Aldehyde oxidase [6]) read?
A: Its Drug metabolism is “Metabolite_Detected”.

Q: What about the Drug metabolism (Aldehyde oxidase [1]) of the same compound?
A: Its Drug metabolism is “Metabolite_Detected”.

Q: Which Drug metabolism (Aldehyde oxidase [6]) does the source give for `Cn1cc(-c2ccc3nnc(Sc4ccc5ncccc5c4)n3n2)cn1` [SGX-523] here?
A: Its Drug metabolism is “Metabolite_Detected”.
